ChEMBL document CHEMBL1781927, “Highly selective c-Jun N-terminal kinase (JNK) 3 inhibitors with in vitro CNS-like pharmacokinetic properties II. Central core replacement” (Bioorg Med Chem Lett, 2011)
pIC50: −log10 of the molar value. Values after ≈ are worked out from the molar mass of the structure shown. Blank lines part the entries; values can stand above or below the compound they belong to.

Experiments:
[1] = target: Mitogen-activated protein kinase 9 (Homo sapiens, UniProt P45984); experiment: Inhibition of JNK2 by TR-FRET assay
Procedure, shortened: (§1)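 IC50s were determined at a single fixed ATP concentration, and each value is the mean of at least three independent experiments.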

[2] = Solubility of the compound; assay type: physicochemical
[3] = target: T1, Mitogen-activated protein kinase 10 (Homo sapiens, UniProt P53779); experiment: Inhibition of JNK3 by TR-FRET assay; procedure, shortened: as §1
[4] = target: Mitogen-activated protein kinase 8 (Homo sapiens, UniProt P45983); experiment: Inhibition of JNK1 by TR-FRET assay; procedure, shortened: as §1
[5] = Selectivity ratio of IC50 for JNK1 to IC50 for JNK3
[6] = Oxidative metabolic stability in human liver microsomes assessed as compound remaining after 30 mins; assay type: ADME, Microsome; conditions: read-out: Stability
Procedure, shortened: (§2)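 Liver microsomes, mouse or human, were incubated with the compound for 30 min under oxidative conditions. The read-out is the percent of parent compound remaining.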

[7] = Oxidative metabolic stability in mouse liver microsomes assessed as compound remaining after 30 mins; assay type: ADME, Microsome; conditions: read-out: Stability; procedure, shortened: as §2
[8] = target: Mitogen-activated protein kinase 1 (Homo sapiens) (UniProt P28482); experiment: Inhibition of MAPK1 at 10 uM
[9] = target: Receptor-type tyrosine-protein kinase FLT3 (Homo sapiens) (UniProt P36888); experiment: Inhibition of FLT3 at 10 uM
[10] = target: Glycogen synthase kinase-3 beta (Homo sapiens) (UniProt P49841); experiment: Inhibition of GSK3B at 10 uM
[11] = target: Serine/threonine-protein kinase Chk1 (Homo sapiens) (UniProt O14757); experiment: Inhibition of CHEK1 at 10 uM
[12] = target: Serine/threonine-protein kinase MARK2 (Homo sapiens) (UniProt Q7KZI7); experiment: Inhibition of MARK2 at 10 uM
[13] = Metabolic stability in human liver microsomes assessed as compound remaining after 60 mins in presence of UDPGA; assay type: ADME, Microsome; conditions: read-out: Stability
[14] = target: RAC-alpha serine/threonine-protein kinase (Homo sapiens) (UniProt P31749); experiment: Inhibition of AKT1 at 10 uM
[15] = target: Receptor-interacting serine/threonine-protein kinase 2 (Homo sapiens) (UniProt O43353); experiment: Inhibition of RIPK2 at 10 uM
[16] = target: Macrophage colony-stimulating factor 1 receptor (Homo sapiens) (UniProt P07333); experiment: Inhibition of CSF1R at 10 uM
[17] = target: Cyclin-dependent kinase 2/cyclin A (Homo sapiens) (UniProt P24941+P20248+P78396); experiment: Inhibition of CDK2/cyclin A at 10 uM; assay type: protein-complex assay
[18] = target: Dual specificity protein kinase TTK (Homo sapiens) (UniProt P33981); experiment: Inhibition of TTK at 10 uM
[19] = target: Proto-oncogene tyrosine-protein kinase receptor Ret (Homo sapiens) (UniProt P07949); experiment: Inhibition of RET at 10 uM
[20] = target: Serine/threonine-protein kinase 16 (Homo sapiens) (UniProt O75716); experiment: Inhibition of STK16 at 10 uM
[21] = target: Dual specificity protein kinase CLK1 (Homo sapiens) (UniProt P49759); experiment: Inhibition of CLK1 at 10 uM
[22] = target: Dual specificity tyrosine-phosphorylation-regulated kinase 1B (Homo sapiens) (UniProt Q9Y463); experiment: Inhibition of DYRK1B at 10 uM
[23] = target: Tyrosine-protein kinase ABL1 (Homo sapiens) (UniProt P00519); experiment: Inhibition of ABL1 at 10 uM
[24] = target: Platelet-derived growth factor receptor alpha (Homo sapiens) (UniProt P16234); experiment: Inhibition of PDGFRA at 10 uM
[25] = target: Receptor tyrosine-protein kinase erbB-4 (Homo sapiens) (UniProt Q15303); experiment: Inhibition of ERBB4 at 10 uM
[26] = target: Tyrosine-protein kinase JAK1 (Homo sapiens) (UniProt P23458); experiment: Inhibition of JAK1 at 10 uM
[27] = target: Serine/threonine-protein kinase 3 (Homo sapiens) (UniProt Q13188); experiment: Inhibition of STK3 at 10 uM
[28] = target: Calcium/calmodulin-dependent protein kinase type II subunit alpha (Homo sapiens) (UniProt Q9UQM7); experiment: Inhibition of CAMK2A at 10 uM
[29] = target: Protein-tyrosine kinase 2-beta (Homo sapiens) (UniProt Q14289); experiment: Inhibition of PTK2B at 10 uM
[30] = target: Serine/threonine-protein kinase PLK3 (Homo sapiens) (UniProt Q9H4B4); experiment: Inhibition of PLK3 at 10 uM
[31] = Metabolic stability in mouse liver microsomes assessed as compound remaining after 60 mins in presence of UDPGA; assay type: ADME, Microsome; conditions: read-out: Stability
[32] = Efflux ratio, permeability from apical to basolateral side to basolateral to apical side in MDR1 expressing MDCK2 cells at 5 uM after 120 mins; assay type: ADME, cell-based, Canis lupus familiaris; conditions: dog, mdck-ii, 2 h
[33] = target: Serine/threonine-protein kinase PAK 4 (Homo sapiens) (UniProt O96013); experiment: Inhibition of PAK4 at 10 uM
[34] = target: Protein kinase C beta type (Homo sapiens) (UniProt P05771); experiment: Inhibition of PRKCB1 at 10 uM
[35] = target: Serine/threonine-protein kinase PLK2 (Homo sapiens) (UniProt Q9NYY3); experiment: Inhibition of PLK2 at 10 uM
[36] = target: cAMP-dependent protein kinase catalytic subunit alpha (Homo sapiens) (UniProt P17612); experiment: Inhibition of PKACA at 10 uM
[37] = target: T1, Mitogen-activated protein kinase 10; experiment: Inhibition of MAPK10 at 10 uM
[38] = target: Cyclin-dependent kinase 1/cyclin B1 (Homo sapiens) (UniProt P06493+P14635); experiment: Inhibition of CDK1/cyclin B at 10 uM; assay type: protein-complex assay
[39] = target: RAF proto-oncogene serine/threonine-protein kinase (Homo sapiens) (UniProt P04049); experiment: Inhibition of RAF1 at 10 uM
[40] = target: Leucine-rich repeat serine/threonine-protein kinase 2 (Homo sapiens) (UniProt Q5S007); experiment: Inhibition of LRRK2 at 10 uM
[41] = target: Cyclin-dependent kinase 5/CDK5 activator 1 (Homo sapiens) (UniProt Q00535+Q15078); experiment: Inhibition of CDK5/p25 at 10 uM; assay type: protein-complex assay
[42] = target: Tyrosine-protein kinase Lck (Homo sapiens) (UniProt P06239); experiment: Inhibition of LCK at 10 uM
[43] = target: Tyrosine-protein kinase SYK (Homo sapiens) (UniProt P43405); experiment: Inhibition of SYK at 10 uM
[44] = target: Insulin receptor (Homo sapiens) (UniProt P06213); experiment: Inhibition of INSR at 10 uM
[45] = target: Rho-associated protein kinase 2 (Homo sapiens) (UniProt O75116); experiment: Inhibition of ROCK2 at 10 uM
[46] = target: Serine/threonine-protein kinase PLK1 (Homo sapiens) (UniProt P53350); experiment: Inhibition of PLK1 at 10 uM
[47] = target: PI3-kinase p110-alpha/p85-alpha (Homo sapiens) (UniProt P27986+P42336); experiment: Inhibition of PIK3CA/PIK3R1 at 10 uM; assay type: protein-complex assay
[48] = Apparent permeability from apical to basolateral side in MDCK2 cells at 5 uM after 120 mins; assay type: ADME, cell-based, Canis lupus familiaris, MDCK-II; conditions: dog, MDCK

Chain of Mitogen-activated protein kinase 8 (P45983 whole entry): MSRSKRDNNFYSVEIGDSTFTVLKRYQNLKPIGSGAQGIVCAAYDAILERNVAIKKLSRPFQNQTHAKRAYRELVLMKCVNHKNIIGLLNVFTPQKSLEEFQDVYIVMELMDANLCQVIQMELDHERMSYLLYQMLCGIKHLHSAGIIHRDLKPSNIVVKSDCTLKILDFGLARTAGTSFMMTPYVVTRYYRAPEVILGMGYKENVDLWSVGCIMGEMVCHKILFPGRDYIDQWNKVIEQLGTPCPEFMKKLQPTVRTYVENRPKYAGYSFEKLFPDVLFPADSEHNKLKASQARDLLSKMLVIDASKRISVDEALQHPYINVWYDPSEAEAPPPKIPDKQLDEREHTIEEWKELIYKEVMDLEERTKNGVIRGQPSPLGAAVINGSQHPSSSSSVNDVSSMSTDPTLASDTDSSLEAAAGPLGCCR
Chain of Mitogen-activated protein kinase 9 (P45984 whole entry): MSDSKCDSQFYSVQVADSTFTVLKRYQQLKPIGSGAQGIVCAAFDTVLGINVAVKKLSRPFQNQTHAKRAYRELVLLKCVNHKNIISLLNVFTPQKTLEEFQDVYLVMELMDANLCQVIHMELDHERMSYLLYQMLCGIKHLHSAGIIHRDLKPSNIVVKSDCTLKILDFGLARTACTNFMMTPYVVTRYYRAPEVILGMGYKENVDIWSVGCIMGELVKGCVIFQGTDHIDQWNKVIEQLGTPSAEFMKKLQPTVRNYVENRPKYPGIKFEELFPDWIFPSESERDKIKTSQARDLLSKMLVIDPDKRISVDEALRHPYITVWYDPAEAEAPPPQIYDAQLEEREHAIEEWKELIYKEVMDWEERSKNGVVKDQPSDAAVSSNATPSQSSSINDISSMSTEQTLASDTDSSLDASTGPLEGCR
T1 sequence (P53779 whole entry): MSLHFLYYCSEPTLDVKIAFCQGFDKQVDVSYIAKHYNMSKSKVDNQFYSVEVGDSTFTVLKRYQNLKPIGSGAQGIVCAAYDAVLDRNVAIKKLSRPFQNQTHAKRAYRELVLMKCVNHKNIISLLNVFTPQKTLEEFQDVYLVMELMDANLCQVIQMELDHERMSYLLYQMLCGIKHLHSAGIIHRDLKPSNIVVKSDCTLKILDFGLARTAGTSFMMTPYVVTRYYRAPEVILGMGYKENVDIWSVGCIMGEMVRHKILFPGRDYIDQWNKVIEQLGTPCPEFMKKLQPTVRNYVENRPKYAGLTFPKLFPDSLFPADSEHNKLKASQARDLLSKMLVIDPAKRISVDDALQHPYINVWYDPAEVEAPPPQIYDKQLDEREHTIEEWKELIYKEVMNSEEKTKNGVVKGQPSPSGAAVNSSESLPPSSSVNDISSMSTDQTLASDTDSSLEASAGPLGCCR
Chain of Platelet-derived growth factor receptor alpha (Homo sapiens) (P16234 whole entry): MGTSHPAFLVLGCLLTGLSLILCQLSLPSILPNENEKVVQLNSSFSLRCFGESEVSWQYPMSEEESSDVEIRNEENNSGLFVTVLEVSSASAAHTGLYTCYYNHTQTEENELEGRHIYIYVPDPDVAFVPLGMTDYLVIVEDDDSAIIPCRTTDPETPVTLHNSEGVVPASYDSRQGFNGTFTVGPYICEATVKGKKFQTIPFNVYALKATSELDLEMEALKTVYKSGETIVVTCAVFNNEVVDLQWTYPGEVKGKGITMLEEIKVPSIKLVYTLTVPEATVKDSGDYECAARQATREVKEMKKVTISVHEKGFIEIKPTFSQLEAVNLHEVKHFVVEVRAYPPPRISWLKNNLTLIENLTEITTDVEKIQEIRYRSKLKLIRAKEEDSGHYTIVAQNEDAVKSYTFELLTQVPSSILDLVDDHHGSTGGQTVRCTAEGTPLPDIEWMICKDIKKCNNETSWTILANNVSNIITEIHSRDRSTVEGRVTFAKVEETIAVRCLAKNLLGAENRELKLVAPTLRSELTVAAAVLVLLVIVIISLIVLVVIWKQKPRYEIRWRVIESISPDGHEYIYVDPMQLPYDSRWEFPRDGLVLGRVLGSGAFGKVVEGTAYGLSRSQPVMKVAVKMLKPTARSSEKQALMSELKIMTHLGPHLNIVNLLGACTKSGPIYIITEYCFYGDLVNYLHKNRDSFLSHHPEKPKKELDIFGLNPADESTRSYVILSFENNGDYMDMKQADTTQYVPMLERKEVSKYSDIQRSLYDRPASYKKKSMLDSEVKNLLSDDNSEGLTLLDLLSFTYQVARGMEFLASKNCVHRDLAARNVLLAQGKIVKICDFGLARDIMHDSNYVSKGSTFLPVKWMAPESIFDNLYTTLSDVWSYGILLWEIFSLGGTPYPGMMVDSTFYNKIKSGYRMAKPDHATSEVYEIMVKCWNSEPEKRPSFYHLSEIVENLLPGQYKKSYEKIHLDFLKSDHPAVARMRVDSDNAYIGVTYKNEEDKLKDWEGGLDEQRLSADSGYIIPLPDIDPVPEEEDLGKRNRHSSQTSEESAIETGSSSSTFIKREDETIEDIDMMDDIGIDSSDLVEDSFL
Chain of Calcium/calmodulin-dependent protein kinase type II subunit alpha (Homo sapiens) (Q9UQM7 whole entry): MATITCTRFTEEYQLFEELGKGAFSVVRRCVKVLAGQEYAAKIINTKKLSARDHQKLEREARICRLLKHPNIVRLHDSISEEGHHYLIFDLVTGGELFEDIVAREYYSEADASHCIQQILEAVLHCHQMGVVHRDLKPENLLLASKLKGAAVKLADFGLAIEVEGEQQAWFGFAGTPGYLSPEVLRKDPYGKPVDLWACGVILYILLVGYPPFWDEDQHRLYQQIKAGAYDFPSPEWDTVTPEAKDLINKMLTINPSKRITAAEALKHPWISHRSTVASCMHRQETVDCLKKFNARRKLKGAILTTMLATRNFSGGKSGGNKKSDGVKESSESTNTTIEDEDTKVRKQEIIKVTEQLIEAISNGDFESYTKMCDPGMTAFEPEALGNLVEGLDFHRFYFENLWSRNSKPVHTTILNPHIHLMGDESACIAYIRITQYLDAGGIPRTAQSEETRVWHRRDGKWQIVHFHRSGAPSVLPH
Chain of Protein kinase C beta type (Homo sapiens) (P05771 2-671 limits assumed): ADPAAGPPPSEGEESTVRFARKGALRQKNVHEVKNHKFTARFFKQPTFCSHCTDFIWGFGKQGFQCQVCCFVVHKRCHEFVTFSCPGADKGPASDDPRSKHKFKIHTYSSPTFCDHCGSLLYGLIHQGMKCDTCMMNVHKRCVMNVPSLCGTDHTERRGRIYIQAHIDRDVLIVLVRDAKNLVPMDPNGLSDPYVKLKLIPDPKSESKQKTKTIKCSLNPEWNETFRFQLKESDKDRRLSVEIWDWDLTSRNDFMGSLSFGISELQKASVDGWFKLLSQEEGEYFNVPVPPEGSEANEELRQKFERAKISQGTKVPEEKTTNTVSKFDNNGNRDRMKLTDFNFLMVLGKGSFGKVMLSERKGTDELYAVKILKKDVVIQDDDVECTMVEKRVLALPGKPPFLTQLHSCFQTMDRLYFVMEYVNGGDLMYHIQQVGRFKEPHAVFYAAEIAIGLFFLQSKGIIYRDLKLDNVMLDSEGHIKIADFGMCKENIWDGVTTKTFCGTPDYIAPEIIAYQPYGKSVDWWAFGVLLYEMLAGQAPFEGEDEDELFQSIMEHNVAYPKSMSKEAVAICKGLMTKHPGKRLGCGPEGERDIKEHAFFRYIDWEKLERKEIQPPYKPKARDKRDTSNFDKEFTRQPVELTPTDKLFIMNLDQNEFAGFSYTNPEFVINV
Chain of Mitogen-activated protein kinase 1 (Homo sapiens) (P28482 whole entry): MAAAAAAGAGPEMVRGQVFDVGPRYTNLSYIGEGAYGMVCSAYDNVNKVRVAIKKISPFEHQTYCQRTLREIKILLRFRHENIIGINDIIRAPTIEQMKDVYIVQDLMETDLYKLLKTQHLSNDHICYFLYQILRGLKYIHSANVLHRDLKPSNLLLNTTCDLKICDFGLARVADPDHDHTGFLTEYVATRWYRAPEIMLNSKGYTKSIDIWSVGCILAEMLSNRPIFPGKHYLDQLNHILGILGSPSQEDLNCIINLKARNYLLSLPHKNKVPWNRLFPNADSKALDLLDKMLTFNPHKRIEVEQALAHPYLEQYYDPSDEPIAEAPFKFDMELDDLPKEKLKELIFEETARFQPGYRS
Chain of Glycogen synthase kinase-3 beta (Homo sapiens) (P49841 whole entry, looked up): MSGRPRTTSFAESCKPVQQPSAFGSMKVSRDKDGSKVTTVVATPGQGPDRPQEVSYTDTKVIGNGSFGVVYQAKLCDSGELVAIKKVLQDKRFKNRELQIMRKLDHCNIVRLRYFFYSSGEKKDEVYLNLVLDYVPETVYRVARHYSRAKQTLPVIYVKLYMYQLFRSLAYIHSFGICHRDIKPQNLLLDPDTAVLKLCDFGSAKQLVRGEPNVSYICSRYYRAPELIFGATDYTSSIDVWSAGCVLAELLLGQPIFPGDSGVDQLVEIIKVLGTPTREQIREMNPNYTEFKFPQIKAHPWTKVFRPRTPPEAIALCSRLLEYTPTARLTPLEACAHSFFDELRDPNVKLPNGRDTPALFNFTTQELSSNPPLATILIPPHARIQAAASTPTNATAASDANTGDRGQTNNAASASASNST
Chain of Serine/threonine-protein kinase PLK2 (Homo sapiens) (Q9NYY3 whole entry, looked up): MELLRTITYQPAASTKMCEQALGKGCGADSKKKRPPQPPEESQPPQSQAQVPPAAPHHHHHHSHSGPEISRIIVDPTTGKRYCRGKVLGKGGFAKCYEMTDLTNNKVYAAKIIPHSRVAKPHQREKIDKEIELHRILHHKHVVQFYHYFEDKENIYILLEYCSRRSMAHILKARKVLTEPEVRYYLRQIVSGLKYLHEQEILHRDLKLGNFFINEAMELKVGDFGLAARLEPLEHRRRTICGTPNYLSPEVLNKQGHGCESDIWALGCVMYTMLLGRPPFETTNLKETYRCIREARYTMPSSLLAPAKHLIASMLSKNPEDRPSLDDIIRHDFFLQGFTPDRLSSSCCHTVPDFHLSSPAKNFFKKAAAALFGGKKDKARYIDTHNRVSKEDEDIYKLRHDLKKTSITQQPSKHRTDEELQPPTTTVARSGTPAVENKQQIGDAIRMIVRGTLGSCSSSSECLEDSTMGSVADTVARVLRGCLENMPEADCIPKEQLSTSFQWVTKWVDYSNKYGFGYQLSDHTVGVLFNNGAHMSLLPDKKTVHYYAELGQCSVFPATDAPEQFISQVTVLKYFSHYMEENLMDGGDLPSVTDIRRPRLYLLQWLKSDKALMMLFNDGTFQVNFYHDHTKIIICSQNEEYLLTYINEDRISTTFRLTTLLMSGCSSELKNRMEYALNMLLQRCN

pIC50 [1]: 7.18
solubility [2]: 5 µM (≈ 2.01 µg/mL)
pIC50 [3]: 7.28
pIC50 [4]: < 4.30
SMILES: S=c1[nH]nc(-c2ccnc(NC3CCCCC3)c2)n1-c1ccc2ccccc2c1

Ratio IC50 [5]: 20
SMILES: c1ccc2cc(-c3[nH]ncc3-c3ccncc3)ccc2c1

pIC50 [1]: < 4.30
pIC50 [3]: < 4.30
remaining at 0.5 h [6]: 16%
pIC50 [4]: < 4.30
remaining at 0.5 h [7]: 0%
SMILES: c1ccc2cc(-c3nnnn3-c3ccncc3)ccc2c1

inhibition [8]: 2%
inhibition [9]: 41%
inhibition [10]: 28%
pIC50 [1]: 5.53
inhibition [11]: 0%
inhibition [12]: 1%
remaining at 1 h [13]: 8%
inhibition [14]: 1%
inhibition [15]: 4%
inhibition [16]: 46%
inhibition [17]: 0%
inhibition [18]: 39%
inhibition [19]: 0%
inhibition [20]: 0%
inhibition [21]: 5%
inhibition [22]: 16%
inhibition [23]: 8%
solubility [2]: 100 µM (≈ 30.4 µg/mL)
inhibition [24]: 11%
inhibition [25]: 12%
inhibition [26]: 0%
inhibition [27]: 0%
pIC50 [3]: 6.25
inhibition [28]: 49%
inhibition [29]: 1%
inhibition [30]: 94%
remaining at 0.5 h [6]: 100%
remaining at 1 h [31]: 1%
pIC50 [4]: 4.90
remaining at 0.5 h [7]: 100%
Ratio [32]: 1.12
inhibition [33]: 8%
inhibition [34]: 25%
inhibition [35]: 73%
inhibition [36]: 93%
inhibition [37]: 44%
inhibition [38]: 3%
Ratio IC50 [5]: > 10
inhibition [39]: 45%
inhibition [40]: 13%
inhibition [41]: 19%
inhibition [42]: 0%
inhibition [43]: 26%
inhibition [44]: 5%
inhibition [45]: 25%
inhibition [46]: 22%
inhibition [47]: 42%
SMILES: S=c1[nH]nc(-c2ccncc2)n1-c1ccc2ccccc2c1

pIC50 [1]: 6.06
remaining at 1 h [13]: 73%
pIC50 [3]: 6.61
remaining at 0.5 h [6]: 52%
remaining at 1 h [31]: 100%
pIC50 [4]: 5.15
remaining at 0.5 h [7]: 1%
Ratio [32]: 1.14
Papp A→B at 2 h, 5 µM [48]: 16.9 ×10⁻⁶ cm/s
SMILES: c1ccc2cc(-c3n[nH]cc3-c3ccncc3)ccc2c1

pIC50 [1]: 4.82
solubility [2]: 100 µM (≈ 31.8 µg/mL)
pIC50 [3]: 4.83
pIC50 [4]: < 4.30
SMILES: Cc1cc(-c2n[nH]c(=S)n2-c2ccc3ccccc3c2)ccn1

pIC50 [1]: 4.74
pIC50 [3]: 5.38
remaining at 0.5 h [6]: 29%
pIC50 [4]: < 4.30
remaining at 0.5 h [7]: 0%
SMILES: c1ccc2cc(-c3ncncc3-c3ccncc3)ccc2c1

pIC50 [1]: < 4.30
solubility [2]: 15 µM (≈ 4.58 µg/mL)
pIC50 [3]: 4.50
pIC50 [4]: < 4.30
SMILES: S=c1[nH]nc(-c2ccncc2)n1-c1ccc2ncccc2c1

pIC50 [1]: < 4.30
solubility [2]: 15 µM (≈ 4.1 µg/mL)
pIC50 [3]: 4.31
pIC50 [4]: < 4.30
SMILES: c1ccc2cc(-n3nnnc3-c3ccncc3)ccc2c1

pIC50 [1]: < 4.30
solubility [2]: 35 µM (≈ 13.4 µg/mL)
pIC50 [3]: < 4.30
pIC50 [4]: < 4.30
SMILES: S=c1[nH]nc(-c2ccnc(Br)c2)n1-c1ccc2ccccc2c1

pIC50 [1]: 4.34
solubility [2]: 100 µM (≈ 28.6 µg/mL)
pIC50 [3]: 4.74
pIC50 [4]: < 4.30
SMILES: Cc1nnc(-c2ccncc2)n1-c1ccc2ccccc2c1

pIC50 [1]: 5.91
pIC50 [3]: 6.44
remaining at 0.5 h [6]: 44%
pIC50 [4]: 5.16
remaining at 0.5 h [7]: 2%
Papp A→B at 2 h, 5 µM [48]: 15.2 ×10⁻⁶ cm/s
SMILES: c1ccc2cc(-c3[nH]nnc3-c3ccncc3)ccc2c1

pIC50 [1]: 4.72
remaining at 1 h [13]: 100%
solubility [2]: 35 µM (≈ 9.53 µg/mL)
pIC50 [3]: 5.35
remaining at 0.5 h [6]: 100%
remaining at 1 h [31]: 87%
pIC50 [4]: < 4.30
remaining at 0.5 h [7]: 76%
Papp A→B at 2 h, 5 µM [48]: 30.6 ×10⁻⁶ cm/s
SMILES: c1ccc2cc(-n3cnnc3-c3ccncc3)ccc2c1

pIC50 [1]: 5.03
pIC50 [3]: 5.61
remaining at 0.5 h [6]: 2%
pIC50 [4]: 4.38
remaining at 0.5 h [7]: 0%
SMILES: c1ccc2cc(-c3ccnn3-c3ccncc3)ccc2c1
